We go through 19 compounds from ChEMBL document CHEMBL1144511, “Synthesis and biological evaluation of phenolic Mannich bases of benzaldehyde and (thio)semicarbazone derivatives against the cysteine protease falcipain-2 and a chloroquine resistant strain of Plasmodium falciparum” (Bioorg Med Chem, 2007).

The subject of one test is Plasmodium falciparum. Briefly: Antiparasitic activity against Plasmodium falciparum W2. The test is classed as functional, organism-based. Put shortly: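 W2 (chloroquine-resistant) P. falciparum cultured at 1% parasitaemia, 2% haematocrit. Inhibitors from 10 mM DMSO stocks added to 20 μM final, then serially diluted to 10 μM, 2 μM, 0.4 μM, 80, 16 and 3.2 nM, in duplicate plates. Cultures kept 2 days at 37 °C, washed and fixed in 1% formaldehyde/PBS. Parasitaemia read by flow cytometry with YOYO-1 DNA stain.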

The target in the next test is T1, Falcipain 2 (Plasmodium falciparum, UniProt Q9N6S8).
T1 sequence (Q9N6S8 whole entry): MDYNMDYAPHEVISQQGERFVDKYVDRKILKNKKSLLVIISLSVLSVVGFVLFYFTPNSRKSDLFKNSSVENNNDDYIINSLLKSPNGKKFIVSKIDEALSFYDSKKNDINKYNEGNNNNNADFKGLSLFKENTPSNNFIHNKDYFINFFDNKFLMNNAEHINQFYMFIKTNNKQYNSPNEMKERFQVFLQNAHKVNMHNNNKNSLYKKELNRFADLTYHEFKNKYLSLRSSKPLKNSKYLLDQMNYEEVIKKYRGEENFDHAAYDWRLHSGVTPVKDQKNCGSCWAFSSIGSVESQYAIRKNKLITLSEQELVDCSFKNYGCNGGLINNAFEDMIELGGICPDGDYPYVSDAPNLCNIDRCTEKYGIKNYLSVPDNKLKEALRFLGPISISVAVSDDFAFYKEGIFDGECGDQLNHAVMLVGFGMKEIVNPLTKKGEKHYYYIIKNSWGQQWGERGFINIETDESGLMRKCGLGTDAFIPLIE
Briefly: Inhibition of Plasmodium falciparum recombinant falcipain-2. An outline of the steps:
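Recombinant enzyme (~1 nM) preincubated 30 min at room temperature with inhibitor dilutions (from 100× DMSO stocks) in 100 mM sodium acetate pH 5.5, 10 mM dithiothreitol; benzyloxycarbonyl peptide fluorogenic substrate then added, fluorescence followed continuously 30 min at room temperature. IC50 from activity versus inhibitor concentration plots.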

For orientation: IC50 means the point on the concentration scale where inhibition reaches its midpoint.

Regarding `O=C(NCCNc1ccnc2cc(Cl)ccc12)N/N=C/c1ccc(O)c(CN2CCN(c3ccnc4cc(Cl)ccc34)CC2)c1O`, the IC50 is 0.077 µM in the test with Plasmodium falciparum and 3.16 µM at Falcipain 2.

For `NC(=S)N/N=C/c1ccc(O)c(CN2CCOCC2)c1O`, the concentration for half-maximal inhibition (IC50) in the test on Plasmodium falciparum is above 10 µM; at Falcipain 2 it was above 20 µM.

As to `NC(=O)N/N=C/c1ccc(O)c(CN2CCN(c3ccnc4cc(Cl)ccc34)CC2)c1O`, the IC50 in the test on Plasmodium falciparum is 0.25 µM; at Falcipain 2 it was above 20 µM.

On to `CN1CCN(Cc2c(O)ccc(/C=N/NC(N)=S)c2O)CC1`, for which the IC50 with Plasmodium falciparum was above 10 µM; on Falcipain 2, 18.2 µM.

Take `CN1CCN(Cc2c(O)ccc(C=O)c2O)CC1`: the IC50 in the test with Plasmodium falciparum was above 10 µM; on Falcipain 2, above 20 µM.

For `O=C(NCCNc1ccnc2cc(Cl)ccc12)N/N=C/c1ccc(O)c(CN2CCCCC2)c1O`, the half-inhibitory concentration (IC50) came out at 0.27 µM in the test on Plasmodium falciparum and 0.63 µM on Falcipain 2.

On to `CCN(CC)Cc1c(O)ccc(/C=N/NC(N)=S)c1O`, for which the concentration for half-maximal inhibition (IC50) is above 10 µM in the test on Plasmodium falciparum and 11.1 µM on Falcipain 2.

For the compound `CCN(CC)Cc1c(O)ccc(/C=N/NC(=O)NCCNc2ccnc3cc(Cl)ccc23)c1O`, the 50% inhibitory concentration (IC50) was determined as 0.44 µM in the test on Plasmodium falciparum and 2.6 µM at Falcipain 2.

As to `NC(=S)N/N=C/c1ccc(O)c(CN2CCCCC2)c1O`, the IC50 with Plasmodium falciparum is above 10 µM; on Falcipain 2, 3.8 µM.

For `O=Cc1ccc(O)c(CN2CCCCC2)c1O`, the half-maximal inhibitory concentration (IC50) in the test with Plasmodium falciparum was above 10 µM; at Falcipain 2 it was above 20 µM.

`O=C(NCCNc1ccnc2cc(Cl)ccc12)N/N=C/c1ccc(O)c(CN2CCOCC2)c1O`: the values for the IC50 with Plasmodium falciparum and at Falcipain 2 were 0.11 µM and above 20 µM, respectively.

Turning to `O=C(NCCNc1ccnc2cc(Cl)ccc12)N/N=C/c1ccc(O)c(CN2CCCC2)c1O`, the IC50 in the test with Plasmodium falciparum is 1.07 µM; on Falcipain 2 it was 0.72 µM.

As to `NC(=S)N/N=C/c1ccc(O)c(CN2CCCC2)c1O`, the IC50 was above 10 µM with Plasmodium falciparum and 5.85 µM at Falcipain 2.

Turning to `CCN(CC)Cc1c(O)ccc(C=O)c1O`, the IC50 is above 10 µM with Plasmodium falciparum and above 20 µM at Falcipain 2.

For the compound `O=Cc1ccc(O)c(CN2CCOCC2)c1O`, the figures for the half-maximal inhibitory concentration (IC50) in the test with Plasmodium falciparum and on Falcipain 2 were above 10 µM and above 20 µM, respectively.

In the case of `O=Cc1ccc(O)c(CN2CCN(c3ccnc4cc(Cl)ccc34)CC2)c1O`, the values for the half-maximal inhibitory concentration (IC50) with Plasmodium falciparum and at Falcipain 2 were 1.07 µM and above 20 µM, respectively.

Turning to `CN1CCN(Cc2c(O)ccc(/C=N/NC(=O)NCCNc3ccnc4cc(Cl)ccc34)c2O)CC1`, the results for the IC50 in the test with Plasmodium falciparum and on Falcipain 2 were 0.38 µM and above 20 µM, respectively.

As for `O=Cc1ccc(O)c(CN2CCCC2)c1O`, the IC50 in the test on Plasmodium falciparum was above 10 µM; on Falcipain 2 it was above 20 µM.

Regarding `NC(=S)N/N=C/c1ccc(O)c(CN2CCN(c3ccnc4cc(Cl)ccc34)CC2)c1O`, the figures for the 50% inhibitory concentration (IC50) in the test on Plasmodium falciparum and on Falcipain 2 were 3.75 µM and 2.25 µM, respectively.
